Among the data in ChEMBL document CHEMBL3120078, “Benzofuran derivatives as a novel class of inhibitors of mTOR signaling” (Eur J Med Chem, 2014) are inhibition, IC50 and Activity values, retold here.

In assay [1] the target is T1, mTORC1 (Homo sapiens) (UniProt P42345+Q8N122+Q9BVC4). The assay is described as follows: Inhibition of mTORC1 in human SQ20B cells assessed as inhibition of S6 ribosomal protein phosphorylation after 10 to 12 hrs by pull down assay. It counts as cell-based.
The test system of assay [2] is SQ20B. The assay is described as follows: Cytotoxicity against human SQ20B cells after 72 hrs by MTT assay. It counts as functional, cell-based. An outline of the steps: (§1)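 Cells grown in RPMI with 10% FCS, 2 mM glutamine and antibiotics at 37 °C, 5% CO2, seeded at 2 × 10³ cells/well. Treated 72 h, then MTT 0.4 mg/ml for 4 h at 37 °C. Formazan dissolved in DMSO, absorbance read at 560 nm. Untreated wells and cell-free wells as controls. IC50 taken from dose–response curves.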
On the technique in general: Formazan colour is commonly taken as a measure of viable cells.

For assay [3], the system named is HOP-62. Briefly: Cytotoxicity against human HOP62 cells after 72 hrs by MTT assay. Format: functional, cell-based. The note with it: HOP-62, 72 h. An outline of the steps: as §1
The nature of assay [4]: Cytotoxicity against human SKHEP1 cells after 72 hrs by MTT assay. It counts as functional, cell-based. The note with it: SK-HEP1, 72 h.
In assay [5] the test system is DU-145. Briefly: Cytotoxicity against human DU145 cells after 72 hrs by MTT assay. Conditions: DU-145, 72 h. It counts as functional, cell-based.
Assay [6] relates to OVCAR-3. Briefly: Cytotoxicity against human OVCAR3 cells after 72 hrs by MTT assay. Format: functional, cell-based. The note with it: OVCAR-3, 72 h.
For assay [7], the system named is HT-29. Briefly: Cytotoxicity against human HT-29 cells after 72 hrs by MTT assay. Format: functional, cell-based. Conditions: HT-29, 72 h. In outline: as §1
The test system of assay [8] is CAKI-1. The assay is described as follows: Cytotoxicity against human Caki1 cells after 72 hrs by MTT assay. Format: functional, cell-based. Conditions: CAKI-1, 72 h.
A short description of assay [9]: Cytotoxicity against human ColoR cells after 72 hrs by MTT assay. It counts as functional, cell-based. In outline:
as §1

Assay [10] has as its system HCT-116. Briefly: Cytotoxicity against human HCT116 cells after 72 hrs by MTT assay. It counts as functional, cell-based. Conditions: HCT-116, 72 h. An outline of the steps: as §1
Assay [11] has as its system COLO 205. The assay is described as follows: Cytotoxicity against human COLO205 cells after 72 hrs by MTT assay. The note with it: COLO 205, 72 h. It counts as functional, cell-based. An outline of the steps:
as §1

Assay [12] concerns the target T1, mTORC1 (Homo sapiens). The assay is described as follows: Inhibition of mTORC1 in human SQ20B cells assessed as AKT phosphorylation after 10 to 12 hrs by pull down assay. Format: cell-based.
Assay [13] has as its target T2, 3-phosphoinositide-dependent protein kinase 1 (Homo sapiens) (UniProt O15530).
T2 sequence (whole entry): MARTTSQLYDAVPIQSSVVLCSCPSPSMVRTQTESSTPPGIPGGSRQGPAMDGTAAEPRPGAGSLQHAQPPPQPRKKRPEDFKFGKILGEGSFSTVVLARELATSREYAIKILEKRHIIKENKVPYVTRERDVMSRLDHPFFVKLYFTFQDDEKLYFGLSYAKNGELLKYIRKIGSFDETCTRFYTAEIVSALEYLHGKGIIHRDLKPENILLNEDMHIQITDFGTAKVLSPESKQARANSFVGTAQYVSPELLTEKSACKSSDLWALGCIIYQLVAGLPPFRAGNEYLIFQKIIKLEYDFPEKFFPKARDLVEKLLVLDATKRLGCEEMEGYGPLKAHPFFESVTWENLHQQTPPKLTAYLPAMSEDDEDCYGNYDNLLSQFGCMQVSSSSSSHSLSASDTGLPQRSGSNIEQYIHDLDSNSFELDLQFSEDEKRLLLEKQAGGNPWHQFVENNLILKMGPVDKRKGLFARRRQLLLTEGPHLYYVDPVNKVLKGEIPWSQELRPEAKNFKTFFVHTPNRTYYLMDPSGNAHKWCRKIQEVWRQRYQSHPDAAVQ
The assay is described as follows: Binding affinity to PDK1 in human SQ20B cells after 10 to 12 hrs by pull down assay. Format: cell-based.

Assay [14] addresses Regulatory-associated protein of mTOR (Homo sapiens) (UniProt Q8N122). The assay is described as follows: Binding affinity to raptor in human SQ20B cells after 10 to 12 hrs by pull down assay. It counts as cell-based.
In assay [15] the test system is SQ20B. Briefly: Binding affinity to PI3K in human SQ20B cells after 10 to 12 hrs by pull down assay. It counts as cell-based.
For assay [16], the target named is T3, RAC-alpha serine/threonine-protein kinase (Homo sapiens, UniProt P31749). The assay is described as follows: Binding affinity to Akt in human SQ20B cells after 10 to 12 hrs by pull down assay. Format: cell-based.
T3 sequence (P31749 whole entry): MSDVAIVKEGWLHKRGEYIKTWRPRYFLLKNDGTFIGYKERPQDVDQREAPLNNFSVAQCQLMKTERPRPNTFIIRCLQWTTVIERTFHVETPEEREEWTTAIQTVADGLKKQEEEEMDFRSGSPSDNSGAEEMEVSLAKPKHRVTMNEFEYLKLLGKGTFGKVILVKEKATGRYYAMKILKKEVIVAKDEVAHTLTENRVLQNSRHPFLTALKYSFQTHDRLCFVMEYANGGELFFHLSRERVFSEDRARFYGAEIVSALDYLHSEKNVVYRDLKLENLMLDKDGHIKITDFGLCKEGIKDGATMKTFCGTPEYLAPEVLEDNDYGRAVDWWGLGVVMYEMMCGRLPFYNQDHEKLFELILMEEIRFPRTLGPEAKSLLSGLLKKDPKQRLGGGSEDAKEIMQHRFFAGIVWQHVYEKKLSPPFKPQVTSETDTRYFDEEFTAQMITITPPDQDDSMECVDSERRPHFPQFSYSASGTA
For assay [17], the target named is Rapamycin-insensitive companion of mTOR (Homo sapiens) (UniProt Q6R327). The assay is described as follows: Binding affinity to rictor in human SQ20B cells after 10 to 12 hrs by pull down assay. It counts as cell-based.
Chain of Rapamycin-insensitive companion of mTOR (Homo sapiens) (Q6R327 whole entry): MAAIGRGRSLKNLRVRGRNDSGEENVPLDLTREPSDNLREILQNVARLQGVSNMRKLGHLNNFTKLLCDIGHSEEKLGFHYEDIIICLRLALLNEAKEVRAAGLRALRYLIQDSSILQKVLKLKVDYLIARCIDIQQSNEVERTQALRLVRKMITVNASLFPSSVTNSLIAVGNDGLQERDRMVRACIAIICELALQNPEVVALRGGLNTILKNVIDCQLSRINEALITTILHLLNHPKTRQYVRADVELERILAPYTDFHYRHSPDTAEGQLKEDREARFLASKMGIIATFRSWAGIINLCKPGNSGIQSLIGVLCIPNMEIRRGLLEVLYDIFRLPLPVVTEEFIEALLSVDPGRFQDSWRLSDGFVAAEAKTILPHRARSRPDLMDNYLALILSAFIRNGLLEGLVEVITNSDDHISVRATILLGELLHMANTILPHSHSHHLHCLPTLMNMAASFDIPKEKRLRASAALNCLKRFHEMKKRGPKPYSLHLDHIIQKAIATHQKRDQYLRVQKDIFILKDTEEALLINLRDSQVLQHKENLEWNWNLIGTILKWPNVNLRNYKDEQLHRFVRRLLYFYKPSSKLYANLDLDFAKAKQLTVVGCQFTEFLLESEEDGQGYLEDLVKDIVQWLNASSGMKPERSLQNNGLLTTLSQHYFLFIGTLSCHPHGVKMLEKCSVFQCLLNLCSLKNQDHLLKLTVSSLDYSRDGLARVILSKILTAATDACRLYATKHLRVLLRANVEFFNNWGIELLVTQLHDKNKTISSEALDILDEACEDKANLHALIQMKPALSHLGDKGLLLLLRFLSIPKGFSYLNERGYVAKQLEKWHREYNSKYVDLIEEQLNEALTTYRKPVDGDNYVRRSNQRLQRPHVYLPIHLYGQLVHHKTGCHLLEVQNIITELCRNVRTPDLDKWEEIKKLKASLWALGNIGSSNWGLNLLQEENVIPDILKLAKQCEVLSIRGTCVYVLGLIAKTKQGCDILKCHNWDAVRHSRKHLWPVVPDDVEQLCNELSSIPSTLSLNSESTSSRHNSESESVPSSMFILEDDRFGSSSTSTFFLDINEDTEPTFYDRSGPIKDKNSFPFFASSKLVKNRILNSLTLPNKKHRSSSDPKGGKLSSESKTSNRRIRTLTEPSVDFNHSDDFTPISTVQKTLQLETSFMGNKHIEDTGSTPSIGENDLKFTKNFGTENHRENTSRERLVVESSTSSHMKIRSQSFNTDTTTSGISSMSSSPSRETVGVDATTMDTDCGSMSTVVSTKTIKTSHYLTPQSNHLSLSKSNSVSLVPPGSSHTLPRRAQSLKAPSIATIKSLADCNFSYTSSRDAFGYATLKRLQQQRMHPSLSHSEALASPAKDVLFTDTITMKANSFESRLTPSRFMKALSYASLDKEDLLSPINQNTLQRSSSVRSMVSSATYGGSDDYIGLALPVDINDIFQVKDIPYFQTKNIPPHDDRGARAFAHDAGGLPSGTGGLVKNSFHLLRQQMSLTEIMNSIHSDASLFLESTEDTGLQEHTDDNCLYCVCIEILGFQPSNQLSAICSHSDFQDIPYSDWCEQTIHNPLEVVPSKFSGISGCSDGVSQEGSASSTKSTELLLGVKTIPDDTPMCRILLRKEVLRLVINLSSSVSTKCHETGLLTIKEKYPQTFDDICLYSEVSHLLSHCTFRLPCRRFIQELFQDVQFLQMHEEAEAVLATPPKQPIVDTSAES
Assay [18] deals with Serine/threonine-protein kinase mTOR (Homo sapiens) (UniProt P42345). Briefly: Binding affinity to mTOR in human SQ20B cells after 10 to 12 hrs by pull down assay. Format: cell-based.
Assay [19] can be described thus: Cytotoxicity against human 786-O cells. Format: functional, cell-based. Conditions: 786-0.
Assay [20] addresses T3, RAC-alpha serine/threonine-protein kinase. Briefly: Inhibition of Akt/mTOR in human 786-O cells assessed as inhibition of nuclear export of transcription factor FOXO1a. Format: cell-based.
Assay [21] has as its system HOP-92. Briefly: Cytotoxicity against human HOP92 cells after 72 hrs by MTT assay. Conditions: HOP-92, 72 h. Format: functional, cell-based.
The subject of assay [22] is HCC 2998. The assay is described as follows: Cytotoxicity against human HCC2998 cells after 72 hrs by MTT assay. Format: functional, cell-based. Conditions: HCC 2998, 72 h.

Calls of active or inactive are those of the source. The rule behind the calls is not given here.

T1 sequence (Q8N122 whole entry, looked up, other chains not shown): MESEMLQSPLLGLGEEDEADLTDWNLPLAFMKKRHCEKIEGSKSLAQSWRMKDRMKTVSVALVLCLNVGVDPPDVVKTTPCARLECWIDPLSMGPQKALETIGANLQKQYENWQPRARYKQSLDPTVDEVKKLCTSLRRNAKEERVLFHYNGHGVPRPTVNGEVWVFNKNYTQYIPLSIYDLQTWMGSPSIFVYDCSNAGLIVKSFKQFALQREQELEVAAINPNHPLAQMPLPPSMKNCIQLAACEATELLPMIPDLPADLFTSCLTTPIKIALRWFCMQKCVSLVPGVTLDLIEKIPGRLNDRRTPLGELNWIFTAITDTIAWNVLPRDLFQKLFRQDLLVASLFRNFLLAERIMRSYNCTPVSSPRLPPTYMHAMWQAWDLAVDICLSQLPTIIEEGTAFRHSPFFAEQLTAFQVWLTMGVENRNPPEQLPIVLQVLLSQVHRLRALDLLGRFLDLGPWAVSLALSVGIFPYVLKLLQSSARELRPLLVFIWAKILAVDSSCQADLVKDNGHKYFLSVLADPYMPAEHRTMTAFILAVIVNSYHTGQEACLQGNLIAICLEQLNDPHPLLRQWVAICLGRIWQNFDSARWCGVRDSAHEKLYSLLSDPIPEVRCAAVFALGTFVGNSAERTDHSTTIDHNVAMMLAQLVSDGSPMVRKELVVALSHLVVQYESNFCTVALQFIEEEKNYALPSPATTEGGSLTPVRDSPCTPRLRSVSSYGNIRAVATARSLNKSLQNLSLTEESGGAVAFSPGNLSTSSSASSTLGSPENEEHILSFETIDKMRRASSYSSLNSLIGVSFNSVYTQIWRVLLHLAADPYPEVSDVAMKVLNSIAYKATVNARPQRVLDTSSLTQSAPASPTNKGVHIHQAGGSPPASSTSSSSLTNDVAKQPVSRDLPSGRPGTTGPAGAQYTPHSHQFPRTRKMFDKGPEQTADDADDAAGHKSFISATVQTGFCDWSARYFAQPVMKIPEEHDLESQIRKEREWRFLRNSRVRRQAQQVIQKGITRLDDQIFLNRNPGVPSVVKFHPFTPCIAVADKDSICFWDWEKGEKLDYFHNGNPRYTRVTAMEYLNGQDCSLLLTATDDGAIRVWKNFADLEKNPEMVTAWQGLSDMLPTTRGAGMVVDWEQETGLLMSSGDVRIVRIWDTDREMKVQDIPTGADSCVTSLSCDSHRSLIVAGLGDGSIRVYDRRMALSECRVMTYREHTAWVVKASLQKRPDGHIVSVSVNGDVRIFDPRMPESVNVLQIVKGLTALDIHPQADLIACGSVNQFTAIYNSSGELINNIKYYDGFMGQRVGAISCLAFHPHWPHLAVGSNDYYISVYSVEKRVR
T1 sequence (Q9BVC4 whole entry, looked up, other chains not shown): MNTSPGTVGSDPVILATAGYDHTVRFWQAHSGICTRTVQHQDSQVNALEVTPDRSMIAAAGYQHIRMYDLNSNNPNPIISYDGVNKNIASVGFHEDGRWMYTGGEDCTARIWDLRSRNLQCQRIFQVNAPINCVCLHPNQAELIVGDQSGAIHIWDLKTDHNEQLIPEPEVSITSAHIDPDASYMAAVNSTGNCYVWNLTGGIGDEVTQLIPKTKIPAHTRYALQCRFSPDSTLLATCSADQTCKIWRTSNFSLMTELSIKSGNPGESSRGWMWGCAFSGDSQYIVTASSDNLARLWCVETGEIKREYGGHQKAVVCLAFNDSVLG
Chain of Regulatory-associated protein of mTOR (Homo sapiens) (Q8N122 whole entry): as the sequence (Q8N122 whole entry, looked up, other chains not shown) above

In general, IC50 refers to the concentration that gives 50% inhibition. For the molecule `Oc1ccc2oc(Cc3ccccc3)cc2c1CN1CCC(N2CCCC2)CC1`, the inhibition result in [1] was “Dose-dependent effect”. This molecule gave an IC50 in assay [2] of 3 µM.
Take `Oc1ccc2oc(Cc3ccccc3)cc2c1CN1CCC(N2CCCCC2)CC1`: the IC50 is 11 µM in assay [3]; 11 µM in assay [4]; 20 µM in [5]; 19 µM in assay [6]; 5.1 µM in assay [7]; 6.9 µM in assay [8]. In addition, the half-inhibitory concentration (IC50) in assay [9] was found to be 3.7 µM; in assay [10], 12 µM; in assay [11], 3.1 µM; in assay [2], 3 µM.
Take `OCCN(CCO)Cc1c(O)ccc2oc(Cc3ccccc3)cc12`: in [2], the IC50 was over 200 µM.
Still for that read-out and setting: with `Oc1ccc2oc(Cc3ccccc3)cc2c1CN1CCCC(O)C1` (stereo not given) the figure was 11 µM; with `Oc1ccc2oc(C(O)c3ccccc3)cc2c1CN1CCC(N2CCCCC2)CC1` (stereo not given), 13 µM.
Regarding `Oc1ccc2oc(Cc3ccccc3)cc2c1CN1CCC(c2ccccc2)CC1`, the IC50 in assay [2] is over 200 µM.
On the same count and under the same terms, with `OCCOCCN1CCN(Cc2c(O)ccc3oc(Cc4ccccc4)cc23)CC1` the figure was 21 µM; with `CN(CCO)Cc1c(O)ccc2oc(Cc3ccccc3)cc12`, 30 µM.
For `O=C(CCC(=O)ON1C(=O)CCC1=O)NCCNC(=O)COC(=O)NCCOCCOCCOCCOCCOCCOCCNC(=O)C1CCN(C2CCN(Cc3c(O)ccc4oc(-c5ccccc5)cc34)CC2)CC1`, the inhibition entry in assay [12] was “Active”. For the same molecule, the outcome in [13], in assay [14], in assay [15], in assay [16] and in [17] was inactive. For the same molecule, the inhibition result in assay [1] was “Dose-dependent effect”. Further, the result in assay [18] was Active.
`COc1cccc2cc(-c3nc([C@H]4CC[C@H](C(=O)O)CC4)n4ncnc(N)c34)[nH]c12` [OSI-027]: the IC50 in assay [3] amounted to 41 µM; in assay [4] it was 3.2 µM; in [5] it was 4.1 µM; in assay [6] it was 8.1 µM; in assay [7], 55 µM; in assay [8], 1.9 µM. The 50% inhibitory concentration (IC50) in assay [9] amounted to 5.8 µM; in [10] it was 5.6 µM; in [11] it was 5.8 µM; in [2] it was 1.3 µM.
In turn, `CN(Cc1c(O)ccc2oc(Cc3ccccc3)cc12)C1CCCCC1` yielded an IC50 in assay [2] of 12 µM.
As to `Oc1ccc2oc(-c3ccccc3)cc2c1CN1CCC(N2CCCCC2)CC1`, the IC50 in assay [3] is 54 µM; in assay [4], 42 µM; in assay [5], 13 µM; in assay [6], 22 µM; in assay [7] it was 45 µM; in [8], 26 µM. Besides, the IC50 amounted to 18 µM in [9], 57 µM in assay [10], 6.3 µM in assay [11] and 2.8 µM in assay [2].
The molecule `CN1CCN(Cc2c(O)ccc3oc(Cc4ccccc4)cc23)CC1` had an IC50 in assay [2] of 18 µM.
Same read-out and setting: with `O=C(c1ccccc1)c1cc2c(CN3CCC(N4CCCCC4)CC3)c(O)ccc2o1` the figure was 17 µM; with `Oc1ccc2oc(Cc3ccccc3)cc2c1CN1CCN(Cc2ccccc2)CC1`, 36 µM.
`Oc1ccc2oc(Cc3ccccc3)cc2c1CN1CCOCC1` gave a half-maximal inhibitory concentration (IC50) in [2] of 6.5 µM.
Molecule `O=CN1CCN(Cc2c(O)ccc3oc(Cc4ccccc4)cc23)CC1` had an IC50 in assay [2] of 49 µM.
On the same count and under the same terms, with `Oc1ccc2oc(Cc3ccccc3)cc2c1CN1CCc2ccccc2C1` the figure was 16 µM; with `Oc1ccc2oc(Cc3ccccc3)cc2c1CN1CCC(O)CC1`, 13 µM.
Same read-out and setting: with `CN(Cc1ccccc1)Cc1c(O)ccc2oc(Cc3ccccc3)cc12` the figure was 12 µM.
Take `O=C(NCCOCCO)C1CCN(C2CCN(Cc3c(O)ccc4oc(Cc5ccccc5)cc34)CC2)CC1`: the half-inhibitory concentration (IC50) in [2] is 14 µM.
On to `NC(=O)C1CCN(Cc2c(O)ccc3oc(Cc4ccccc4)cc23)CC1`, for which the IC50 in assay [2] was 85 µM.
Same read-out and setting: with `CON(C)Cc1c(O)ccc2oc(Cc3ccccc3)cc12` the figure was 40 µM.
Turning to `CO[C@H]1C[C@@H]2CC[C@@H](C)[C@@](O)(O2)C(=O)C(=O)N2CCCC[C@H]2C(=O)O[C@H]([C@H](C)C[C@@H]2CC[C@@H](OCCO)[C@H](OC)C2)CC(=O)[C@H](C)/C=C(\C)[C@@H](O)[C@@H](OC)C(=O)[C@H](C)C[C@H](C)/C=C/C=C/C=C/1C` [EVEROLIMUS], the IC50 was 19 µM in [3]; 12 µM in assay [4]; 8 µM in assay [5]; 16 µM in [6]; 15 µM in assay [7]; 14 µM in [8]. The concentration for half-maximal inhibition (IC50) came out at 8.7 µM in [9], 12 µM in assay [10], 20 µM in assay [11] and 5.5 µM in assay [2].
On to `CCN(CC)Cc1c(O)ccc2oc(Cc3ccccc3)cc12`, for which the IC50 in assay [2] worked out at 12 µM.
In the case of `CN(C)Cc1c(O)ccc2oc(Cc3ccccc3)cc12`, the IC50 in assay [19] amounted to 10 µM; in [20], 20 µM; in assay [2] it was 33 µM; in assay [21] it was 40 µM; in assay [22], 40 µM.
In [2], `OCCN(Cc1c(O)ccc2oc(Cc3ccccc3)cc12)C1CCCCC1` yielded a 50% inhibitory concentration (IC50) of 27 µM.
